Test results published in ChEMBL document CHEMBL4002547, “Aminopurine and aminoquinazoline scaffolds for development of potential dengue virus inhibitors” (Eur J Med Chem, 2017).

How the values were obtained:
[1] = Inhibition of Dengue virus serotype 2 N-terminal His6-tagged NS5 RdRp activity expressed in baculovirus expression system using poly(C)/5'-biotinylated oligo (G)20 as template/primer assessed as inhibition of [3H]GTP incorporation after 20 mins by scintillation proximity assay; parameters: species or system dengue virus type 2
[2] = test system: dengue virus type 2; test: Antiviral activity against Dengue virus serotype 2 infected in African green monkey Vero B cells assessed as inhibition of viral RNA replication after 4 days by RT-qPCR method; format: functional; details: 96 h, read-out: ED50 (the source's name)
[3] = Cytotoxicity against African green monkey Vero B cells assessed as decrease in cell viability by MTS/PMS assay; format: cell-based; details: chlorocebus sabaeus
Procedure, shortened: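 Vero B cells (African green monkey kidney, ECACC) were incubated for 7 days with serial compound dilutions without virus. Toxicity was quantified by the MTS/PMS method, and CC50 is the compound concentration giving 50% cytotoxicity.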

[4] = Selectivity index, ratio of CC50 for African green monkey Vero B cells to EC50 for Dengue virus serotype 2 infected in African green monkey Vero B cells; format: toxicity; details: read-out: Ratio CC50/EC50
Procedure, shortened: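 In a CPE-reduction assay, DENV-2 in Vero B cells was run over 7 days with serial compound dilutions, with and without virus. EC50 (inhibition of virus-induced CPE) and CC50 come from microscopic scoring, with MTS/PMS also used for toxicity. The index is CC50/EC50.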

[5] = Cytotoxicity against African green monkey Vero B cells assessed as decrease in cell viability by microscopic method; format: cell-based; details: chlorocebus sabaeus
Procedure, shortened: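 Uninfected Vero B cells were exposed for 7 days to serial compound dilutions. Wells were inspected microscopically for changes in host cell morphology, and CC50 was calculated from the microscopic scoring data.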

[6] = test system: dengue virus type 2; test: Antiviral activity against Dengue virus serotype 2 by human cell-based assay; format: functional

Compound | IC50 [1] [µM] | EC50 [2] [µM] | CC50 [3] [µM] | selectivity ratio [4] | CC50 [5] [µM] | EC50 [6] [µM]
O=C(O)c1ccccc1NS(=O)(=O)c1cccc(-c2cnn(Cc3ccccc3)c2)c1 | 0.7 |  |  |  |  | 
COc1ccc(Cn2cnc3c(Cl)nc(Cl)nc32)cc1 |  | 17.6 | 32.4 | 2 |  | 
COc1ccc(Cn2cnc3c(Nc4ccc(C)cc4Br)nc(Cl)nc32)cc1 |  | 7.2 | > 109 | 15 | 63 | 
Cc1ccc(Nc2nc(Cl)nc3[nH]cnc23)c(Br)c1 |  | 33.5 | > 148 | 4 |  | 
COc1ccc(Cn2cnc3nc(Cl)nc(Cl)c32)cc1 |  | 9.9 | 12.3 | 1 |  | 
Clc1ccc(-c2ccc(-c3nc(NCc4cccnc4)c4ccccc4n3)s2)cc1 |  |  |  |  |  | 0.119
Cc1ccc(Nc2nc(Cl)nc3[nH]cnc23)c(-c2cc(C)n[nH]2)c1 |  | 28.9 | > 147 | 5 |  | 
Cc1ccc(Nc2nc(Nc3ccc(F)cc3)nc3ccccc23)c(-c2cc(C)n[nH]2)c1 |  | 6.7 | 8.7 | 1 |  | 
Cc1ccc(Nc2nc(Cl)nc3ccccc23)c(-c2cc(C)n[nH]2)c1 |  | 9.2 | 97 | 11 |  | 
COc1ccc(Cn2cnc3c(Nc4ccc(C)cc4-c4cc(C)n[nH]4)nc(Cl)nc32)cc1 |  | 1.9 | > 109 | 58 | 10 | 
Cc1ccc(Nc2nc(Cl)nc3ccccc23)c(Br)c1 |  | 10.9 | > 144 | 13 | 32 | 
Cc1ccc(Nc2nc(Nc3ccc(C)cc3-c3cc(C)n[nH]3)c3ccccc3n2)cc1 |  | 2.6 | 5.8 | 2 |  | 
